These results are taken from PubChem BioAssay.

Activity calls are given as the source filed them.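 The calls were made as follows, unless noted: active = viability loss from added drug above about 55%, and viability with drug at most 40%, in both replicates (limit read from the data, passing the limit was not always enough); inconclusive = both conditions met in only one replicate; inactive = neither replicate meets both conditions.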

Assay [1] in a line: Her2 expression decrease, cell viability multiplex – SKBR3 breast tumor cells, AlphaScreen, ATP viability, primary screen (AID 461;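 active = Her2 level under about 52% in both replicate screens, with viability over 70% of control, limit read from the data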;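 as to Her2 level: lower value means less Her2 protein in the cells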;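 as to viability: percent of carrier control wells set as 100% viability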). As to conditions: SKBR3 Her2 protein level, 18-24 h, measured here: SKBR3 viability, ATP luminescence, at 10 µM.
For assay [2], the target named is Receptor tyrosine-protein kinase erbB-2 (Homo sapiens) (UniProt P04626). Described as above. As to conditions: 18-24 h, at 10 µM, stronger effect = lower value.
Receptor tyrosine-protein kinase erbB-2 (Homo sapiens), sequence (P04626 whole entry, looked up): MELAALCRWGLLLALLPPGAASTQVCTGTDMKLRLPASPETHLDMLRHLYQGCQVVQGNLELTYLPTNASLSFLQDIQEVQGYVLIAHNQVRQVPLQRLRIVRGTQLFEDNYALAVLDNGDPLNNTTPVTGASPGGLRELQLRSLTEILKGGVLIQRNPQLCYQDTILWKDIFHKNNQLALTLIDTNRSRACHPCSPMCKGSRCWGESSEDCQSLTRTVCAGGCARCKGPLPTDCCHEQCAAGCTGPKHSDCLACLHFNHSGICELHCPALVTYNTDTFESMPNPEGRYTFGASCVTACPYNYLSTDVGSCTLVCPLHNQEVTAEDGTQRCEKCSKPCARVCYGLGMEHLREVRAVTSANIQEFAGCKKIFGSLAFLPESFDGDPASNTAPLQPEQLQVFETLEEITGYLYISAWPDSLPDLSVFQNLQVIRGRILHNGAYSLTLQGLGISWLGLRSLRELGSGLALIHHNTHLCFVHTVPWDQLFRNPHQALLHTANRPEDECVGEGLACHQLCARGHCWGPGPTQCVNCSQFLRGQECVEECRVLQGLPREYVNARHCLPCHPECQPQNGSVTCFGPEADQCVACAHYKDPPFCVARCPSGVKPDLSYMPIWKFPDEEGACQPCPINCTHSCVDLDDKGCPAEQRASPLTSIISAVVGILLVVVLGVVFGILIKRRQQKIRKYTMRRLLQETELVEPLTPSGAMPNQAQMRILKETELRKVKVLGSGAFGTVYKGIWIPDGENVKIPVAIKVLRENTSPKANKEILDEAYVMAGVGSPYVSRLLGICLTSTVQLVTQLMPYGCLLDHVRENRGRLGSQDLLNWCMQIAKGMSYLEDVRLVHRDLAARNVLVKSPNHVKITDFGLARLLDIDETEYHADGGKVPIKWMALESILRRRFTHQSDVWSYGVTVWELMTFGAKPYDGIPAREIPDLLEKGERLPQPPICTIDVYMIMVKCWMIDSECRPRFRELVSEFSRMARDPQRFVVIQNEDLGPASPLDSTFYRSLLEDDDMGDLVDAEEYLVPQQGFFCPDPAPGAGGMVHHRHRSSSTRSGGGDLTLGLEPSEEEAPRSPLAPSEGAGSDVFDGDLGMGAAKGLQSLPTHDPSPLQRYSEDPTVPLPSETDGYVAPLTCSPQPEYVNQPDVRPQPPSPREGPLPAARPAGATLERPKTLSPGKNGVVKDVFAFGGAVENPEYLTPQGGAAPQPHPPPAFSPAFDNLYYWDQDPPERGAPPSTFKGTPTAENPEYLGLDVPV
Assay [3] is described as follows: reduced viability of SK-BR-3 breast cancer cells – cell-based, 24 h, human, pilot screen (AID 572;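 active = viability at or below 10% of carrier control in both of two separate runs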;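 also: compound exposure lasted between 18 and 24 h rather than exactly 24 h; 100% = carrier-treated control wells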). As to conditions: SK-BR-3 viability, CellTiter-Glo luminescence, at 10 µM, stronger effect = lower value.
Assay [4] is described as follows: HUVEC growth inhibition – cell-based, human, primary screen (AID 575;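 active = viability at or below 30% in both replicate assays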;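 also: 100% = median of untreated cell wells with 0.1% DMSO on each plate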). The following applies: HUVEC proliferation, CellTiter-Glo luminescence, 72 h; at 10 µM; stronger effect = lower value. Summed up: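 Timing: 72 h treatment at 37 °C; material: HUVEC primary cells; technique: CellTiter-Glo luminescence measuring cellular ATP; controls: vehicle and MePR control wells; measure: percent of median DMSO-control luminescence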

Assay [5] can be described thus: H69AR cell proliferation blockers – human, duplicate replicates, primary screen (AID 580;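 active = viability at or under a set limit in both replicates, limit being median viability minus 3 SD, cut at about 48% in these data, passing the limit was not always enough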;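 also: 100% = mean luminescence of untreated wells and 0% = no signal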). As to conditions: H69AR lung tumor cells viability, ATP luminescence, 72 h; at 10 µM; stronger effect = lower value.
Assay [6] can be described thus: MRP1 drug-resistance reversers in H69AR cells – cell-based, doxorubicin co-treatment, pilot screen (AID 601). As to conditions: CellTiter-Glo, 72 h, at 10 µM; for differential viability (reversal): stronger effect = higher value.
Assay [7] can be described thus: yeast transport mutant growth inhibition pilot in 384-well plates, post-Golgi transport modulator project (AID 636; in the data active = inhibition above about 31%). As to conditions: absorbance 615 nm, about 18 h, stronger effect = higher value.
A short description of assay [8]: growth suppression of yeast trafficking mutant, preliminary HTS, modulators of trafficking downstream of Golgi apparatus project, 1536-format plate, OD 615 nm (AID 637; in the data active = inhibition above about 30%). The following applies: yeast transport mutant growth, absorbance 615 nm, 18 h; stronger effect = higher value.
Where [9] appears, read: H69AR cells + 2 uM doxorubicin, measured here: viability with 2 uM doxorubicin, stronger effect = lower value.
The mark [10] stands for this setting: H69AR cells, compound alone cytotoxicity.

Consider `O=C(OCC(=O)N1CCCC1)c1cncc(Br)c1`, for which the viability in assay [1] was 106%; in assay [3], 106% (inactive); in assay [4], 106% (inactive); in assay [5] it was 102% (inactive); in assay [6] (setting [9]), 86.4%; in assay [6] (setting [10]), 102%. Moreover, the Her2 level in assay [2] was 90% (inactive). In assay [6] (H69AR cells + 2 uM doxorubicin), the differential viability (reversal) is 15.6% (inactive). Further, the figures for the inhibition in assay [7] and in assay [8] were -7.57% (inactive) and 5.33% (inactive), respectively.

Regarding `CC(=O)Nc1ccc(NS(=O)(=O)C(F)(F)F)cc1`, the viability in assay [1] was 82.5%; in assay [3] it was 82.5% (inactive); in assay [4], 93.9% (inactive); in assay [5] it was 92.6% (inactive); in assay [6] (setting [9]) it was 96.3%; in assay [6] (setting [10]) it was 92.6%. For the same molecule, the Her2 level in assay [2] was 97% (inactive). Besides, in assay [6] (H69AR cells + 2 uM doxorubicin), the differential viability (reversal) is -3.72% (inactive). Further, the results for the inhibition in assay [7] and in assay [8] were -2.34% (inactive) and 1.48% (inactive), respectively.

As for `CS(=O)(=O)N1CCN(CC2CC3C=CC2C3)CC1` (stereo not given), the viability in assay [1] is 110%; in assay [3], 110% (inactive); in assay [4], 111% (inactive); in assay [5], 101% (inactive); in assay [6] (setting [9]), 91.1%; in assay [6] (setting [10]) it was 101%. Besides, the Her2 level in assay [2] is 98% (inactive). Moreover, the differential viability (reversal) in assay [6] (H69AR cells + 2 uM doxorubicin) was 9.65% (inactive). Besides, the inhibition in assay [7] is -6.35% (inactive); in assay [8], 3.17% (inactive).

`CCOC(=O)c1[nH]nc(-c2c(O)cc(C)cc2O)c1-c1csc(C)n1`: the viability in assay [1] is 94%; in assay [3], 94% (inactive); in assay [4], 106% (inactive); in assay [5], 96.5% (inactive); in assay [6] (setting [9]), 89.8%; in assay [6] (setting [10]), 96.5%. Moreover, the Her2 level in assay [2] was 106% (inactive). Further, the differential viability (reversal) in assay [6] (H69AR cells + 2 uM doxorubicin) is 6.7% (inactive). For the same molecule, the inhibition is -6.71% (inactive) in assay [7] and -2.91% (inactive) in assay [8].

On to `O=C(CCCc1cccs1)Nc1nc2c(s1)CCCC2`, for which the viability in assay [1] was 86.5%; in assay [3], 86.5% (inactive); in assay [4] it was 55.3% (inactive); in assay [5], 84.5% (inactive); in assay [6] (setting [9]), 81.7%; in assay [6] (setting [10]), 84.5%. In assay [2], the Her2 level was 74% (inactive). Moreover, in assay [6] (H69AR cells + 2 uM doxorubicin), the differential viability (reversal) is 2.73% (inactive). For the same molecule, the inhibition in assay [7] was -9.19% (inactive); in assay [8], 0.82% (inactive).

On to `Cc1nn(-c2ccccc2)c(C)c1/C=N/O`, for which the viability in assay [1] was 106%; in assay [3], 106% (inactive); in assay [4], 100% (inactive); in assay [5], 96.5% (inactive); in assay [6] (setting [9]) it was 85.1%; in assay [6] (setting [10]) it was 96.5%. Further, in assay [2], the Her2 level was 104% (inactive). In assay [6] (H69AR cells + 2 uM doxorubicin), the differential viability (reversal) was 11.4% (inactive). Besides, the inhibition was -4.73% (inactive) in assay [7] and 3.93% (inactive) in assay [8].

As for `CCSc1nnc(NC(=O)c2ccc(C)o2)s1`, the viability was 96.5% in assay [1]; 96.5% (inactive) in assay [3]; 105% (inactive) in assay [4]; 116% (inactive) in assay [5]; 97.4% in assay [6] (setting [9]); 116% in assay [6] (setting [10]). Moreover, in assay [2], the Her2 level was 98.5% (inactive). Also, in assay [6] (H69AR cells + 2 uM doxorubicin), the differential viability (reversal) is 18.2% (inactive). The inhibition in assay [7] was -4.13% (inactive); in assay [8] it was -5.32% (inactive).

As for `COC(=O)c1c(N)n(-c2cc(OC)cc(OC)c2)c2nc3ccccc3nc12`, the viability in assay [1] is 85.5%; in assay [3], 85.5% (inactive); in assay [4], 61.7% (inactive); in assay [5] it was 101% (inactive); in assay [6] (setting [9]), 90.5%; in assay [6] (setting [10]) it was 101%. Also, the Her2 level in assay [2] was 93% (inactive). Besides, in assay [6] (H69AR cells + 2 uM doxorubicin), the differential viability (reversal) was 10.6% (inactive). In addition, the inhibition in assay [7] was -6.35% (inactive); in assay [8], 3.83% (inactive).

Turning to `COc1ccccc1NC(=O)c1ccc(NC(=O)CSc2nnnn2C)cc1`, the viability is 92% in assay [1]; 92% (inactive) in assay [3]; 84% (inactive) in assay [4]; 13.1% (active) in assay [5]; 38.7% in assay [6] (setting [9]); 13.1% in assay [6] (setting [10]). Moreover, the Her2 level in assay [2] is 96% (inactive). In addition, the differential viability (reversal) in assay [6] (H69AR cells + 2 uM doxorubicin) is -25.5% (inactive). For the same molecule, the inhibition is -6% (inactive) in assay [7] and -2.13% (inactive) in assay [8].

Consider `O=C(NCC(c1cccnc1)N1CCOCC1)c1ccco1` (stereo not given), for which the viability in assay [1] is 97%; in assay [3], 97% (inactive); in assay [4] it was 106% (inactive); in assay [5] it was 98.9% (inactive); in assay [6] (setting [9]), 90.6%; in assay [6] (setting [10]), 98.9%. Further, the Her2 level in assay [2] is 71% (inactive). Further, in assay [6] (H69AR cells + 2 uM doxorubicin), the differential viability (reversal) was 8.38% (inactive). The inhibition in assay [7] is -4.87% (inactive); in assay [8], 1.17% (inactive).

With `O=C(CCSc1ccccc1)N1CCN(C(=O)c2ccco2)CC1`, the viability is 99% in assay [1]; 99% (inactive) in assay [3]; 93.1% (inactive) in assay [4]; 95.1% (inactive) in assay [5]; 84.1% in assay [6] (setting [9]); 95.1% in assay [6] (setting [10]). Also, the Her2 level in assay [2] was 99.5% (inactive). In addition, the differential viability (reversal) in assay [6] (H69AR cells + 2 uM doxorubicin) was 11% (inactive). Further, the values for the inhibition in assay [7] and in assay [8] were -0.79% (inactive) and -0.32% (inactive), respectively.

With `CC(C(=O)N1CCOCC1)N1c2cccc3cccc(c23)S1(=O)=O` (stereo not given), the viability in assay [1] is 101%; in assay [3], 101% (inactive); in assay [4] it was 100% (inactive); in assay [5], 93.5% (inactive); in assay [6] (setting [9]), 92.6%; in assay [6] (setting [10]) it was 93.5%. For the same molecule, the Her2 level in assay [2] is 91.5% (inactive). Further, the differential viability (reversal) in assay [6] (H69AR cells + 2 uM doxorubicin) was 0.905% (inactive). Besides, the inhibition in assay [7] is -2.76% (inactive); in assay [8] it was 5.57% (inactive).

On to `CC(C)(C)NC(=O)Nc1ccccc1C(N)=O`, for which the viability in assay [1] was 110%; in assay [3], 110% (inactive); in assay [4], 103% (inactive); in assay [5] it was 110% (inactive); in assay [6] (setting [9]) it was 103%; in assay [6] (setting [10]), 110%. For the same molecule, the Her2 level in assay [2] is 108% (inactive). Further, in assay [6] (H69AR cells + 2 uM doxorubicin), the differential viability (reversal) was 7.05% (inactive). Further, the figures for the inhibition in assay [7] and in assay [8] were -2.27% (inactive) and -5% (inactive), respectively.

Consider `Brc1cccc(-c2cnc3n2CCCCC3)c1`, for which the viability in assay [1] was 95.5%; in assay [3], 95.5% (inactive); in assay [4] it was 67.1% (inactive); in assay [5] it was 91.5% (inactive); in assay [6] (setting [9]), 80.4%; in assay [6] (setting [10]), 91.5%. Moreover, the Her2 level in assay [2] was 89.5% (inactive). Also, in assay [6] (H69AR cells + 2 uM doxorubicin), the differential viability (reversal) is 11.1% (inactive). The inhibition in assay [7] is -6.53% (inactive); in assay [8] it was 4.26% (inactive).

Turning to `Cc1nc2ccccc2c2oc(C(=O)NCc3ccccn3)cc12`, the viability is 81% in assay [1]; 81% (inactive) in assay [3]; 81.4% (inactive) in assay [4]; 96.8% (inactive) in assay [5]; 94.6% in assay [6] (setting [9]); 96.8% in assay [6] (setting [10]). Moreover, the Her2 level in assay [2] was 88% (inactive). Also, the differential viability (reversal) in assay [6] (H69AR cells + 2 uM doxorubicin) is 2.25% (inactive). The inhibition in assay [7] was -1.73% (inactive); in assay [8] it was -2.3% (inactive).

Turning to `CC1CCN(CCn2c(=S)[nH]c3ncccc3c2=O)CC1`, the viability in assay [1] was 98.5%; in assay [3], 98.5% (inactive); in assay [4], 78.6% (inactive); in assay [5] it was 104% (inactive); in assay [6] (setting [9]), 93.9%; in assay [6] (setting [10]) it was 104%. For the same molecule, the Her2 level in assay [2] was 95% (inactive). The differential viability (reversal) in assay [6] (H69AR cells + 2 uM doxorubicin) is 9.6% (inactive). In addition, the inhibition in assay [7] was -2.89% (inactive); in assay [8] it was 0.83% (inactive).
